Results pooled from the literature.
Compare with care: the assays were run in different laboratories.
Target: RAC-alpha serine/threonine-protein kinase (AKT1, Homo sapiens, UniProt P31749)

SMILES | test | conditions | measurement | result
COc1ccc2[nH]c3c4[nH]c5ccc(OC)cc5c4c4c(c3c2c1)C(=O)NC4=O | binding | 1 µM | remaining binding | 72%
CO[C@@H]1[C@H](N(C)C(=O)c2ccccc2)C[C@H]2O[C@]1(C)n1c3ccccc3c3c4c(c5c6ccccc6n2c5c31)C(=O)NC4 | enzyme activity, inhibitor | 1 µM | inhibition | 7%
COc1ccc2oc(-c3ccc4nc(N)oc4c3)c/c(=N\c3ccccc3NC(=O)CCN)c2c1 | binding | 1 µM | remaining binding | 91%
N#Cc1ccc(NC(=O)Nc2ccccc2)cc1 | cell-free assay, competition with immobilised ligand | 25 µM | remaining binding | 100%
C#Cc1cnc(Nc2ccnc(CO)c2)nc1Nc1ccccc1S(C)(=O)=NC#N (stereo not shown) | cell-free assay | 1 µM | remaining signal | 100%
CCCCC(=O)Nc1ccc(-c2ccc3ncn(CCC)c(=O)c3c2)cn1 | binding, competition with immobilised ligand | 0.5 µM | remaining binding | 100%
Cc1ccc(NC(=O)c2ccnc(C(F)(F)F)c2)cc1-c1cc(OCCO)nc(N2CCOCC2)c1 | binding | 1 µM | remaining binding | 99%
C=CC(=O)N1CCC([C@@H]2CCNc3c(C(N)=O)c(-c4ccc(Oc5ccccc5)cc4)nn32)CC1 | enzyme activity, inhibitor | 1 µM | inhibition | 7%
Cc1cc(O)c(-c2ccc([C@@H](C)CN(C)C)cc2)c2c1[nH]c(=O)c1sccc12 | enzyme activity, inhibitor | 0.1 µM | inhibition | -0.622%
C1=C/COCc2cc(ccc2OCCN2CCCC2)Nc2nccc(n2)-c2cccc(c2)COC/1 | binding | 0.1 µM | remaining binding | 100%
